Source: ChEMBL document CHEMBL1125330, “N-substituted pyrazino[2,3-c][1,2,6]thiadiazine 2,2-dioxides. A new class of diuretics” (J Med Chem, 1992)

Columns and labels:
Rattus norvegicus [1] = assay: Mean urinary output in rats when compound administered at 10 mg/kg po and vehicle dosed at 39.48 umol/kg; format: ADME, organism-based, Urine; design: dose 10 mg/kg, route oral; conditions: in vivo
Summary of the method: (§1)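 Water-loaded male Sprague-Dawley rats (HC/CFY, 175-200 g) fasted and without water for 18 h. Oral gavage of 2.5-160 mg/kg in 1% CMC with 0.1% Tween 80, then distilled water 2.5 mL/100 g po. Urine collected 6 h in metabolic cages, mean output in mL/6 h/kg bw. Unpaired Student t-test against vehicle; dose-response by linear regression.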

Rattus norvegicus [2] = assay: Mean urinary output in rats when compound administered at 160 mg/kg po and vehicle dosed at 631.76 umol/kg; format: ADME, organism-based, Urine; design: dose 160 mg/kg, route oral; conditions: in vivo; summary of the method: as §1
Rattus norvegicus [3] = assay: Mean urinary output in rats when compound administered at 2.5 mg/kg po and vehicle dosed at 9.87 umol/kg; format: ADME, organism-based, Urine; design: dose 2.5 mg/kg, route oral; conditions: in vivo; summary of the method: as §1
Rattus norvegicus [4] = assay: Mean urinary output in rats when compound administered at 20 mg/kg po and vehicle dosed at 78.97 umol/kg; format: ADME, organism-based, Urine; design: dose 20 mg/kg, route oral; conditions: in vivo; summary of the method: as §1
Rattus norvegicus [5] = assay: Mean urinary output in rats when compound administered at 40 mg/kg po and vehicle dosed at 157.94 umol/kg; format: ADME, organism-based, Urine; design: dose 40 mg/kg, route oral; conditions: in vivo; summary of the method: as §1
Rattus norvegicus [6] = assay: Mean urinary output in rats when compound administered at 5 mg/kg po and vehicle dosed at 19.74 umol/kg; format: ADME, organism-based, Urine; design: dose 5 mg/kg, route oral; conditions: in vivo; summary of the method: as §1
Rattus norvegicus [7] = assay: Mean urinary output in rats when compound administered at 80 mg/kg po and vehicle dosed at 315.88 umol/kg; format: ADME, organism-based, Urine; design: dose 80 mg/kg, route oral; conditions: in vivo; summary of the method: as §1
[8] = Acute toxicity in mice when given po; format: organism-based; conditions: mouse, in vivo, read-out: DL50 (the source's name)
Summary of the method: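 Male Swiss mice (SPF, HC/CFLP strain, 20–25 g), oral dosing; mortality followed over 15 days; LD50 derived by the Litchfield and Wilcoxon method.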

Rattus norvegicus [9] = assay: Dose required to produce an excretion of 2 mequiv of Na+/kg bw/6h vs control groups; format: functional
Summary of the method: (§2)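 Male Sprague-Dawley rats (HC/CFY, 175-200 g), fasted and water-deprived 18 h before and during the test. Compound dosed by gavage in 1% carboxymethyl cellulose/0.1% Tween 80, then water load 2.5 mL/100 g bw po. Urine collected 6 h in metabolic cages; Na+ by flame photometry. Effective doses vs vehicle controls derived by linear regression of dose-response data.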

Rattus norvegicus [10] = species: Rattus norvegicus; assay: Dose required to produce increase in 50 % in urine production vs control groups; format: functional; summary of the method: as §2
Rattus norvegicus [11] = assay: Post dosing time interval of maximum activity; format: functional
Summary of the method: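 Interval of peak activity taken from timed urine collections (0-1, 1-2, 2-3, 3-4, 4-6 h) after a single oral dose in water-loaded fasted rats, […]. Urine volume and Na+ excretion followed over time.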

Rattus norvegicus [12] = assay: Urinary sodium 1 hr after the compound was administered 125 mg/kg po in rat; format: ADME, organism-based, Urine; design: dose 125 mg/kg, route oral; conditions: in vivo
Summary of the method: (§3)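 Onset and duration study in fasted, water-loaded male Sprague-Dawley rats housed two per metabolic cage, six pairs per group. Single oral dose given, then water 2.5 mL/100 g po. Urine volume and sodium (flame photometry) measured over 0-1, 1-2, 2-3, 3-4 and 4-6 h intervals. Mean values compared with vehicle by Student t-test.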

Rattus norvegicus [13] = assay: Urinary sodium 2 hr after the compound was administered 125 mg/kg po in rat; format: ADME, organism-based, Urine; design: dose 125 mg/kg, route oral; conditions: in vivo; summary of the method: as §3
Rattus norvegicus [14] = assay: Urinary sodium 3h after the compound was administered 125 mg/kg po in rat; format: ADME, organism-based, Urine; design: dose 125 mg/kg, route oral; conditions: in vivo; summary of the method: as §3
Rattus norvegicus [15] = assay: Urinary sodium 4 hr after the compound was administered 125 mg/kg po in rat; format: ADME, organism-based, Urine; design: dose 125 mg/kg, route oral; conditions: in vivo; summary of the method: as §3
Rattus norvegicus [16] = assay: Urinary sodium 6 hr after the compound was administered 125 mg/kg po in rat; format: ADME, organism-based, Urine; design: dose 125 mg/kg, route oral; conditions: in vivo
Summary of the method: (§4)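 Onset/duration protocol: male Sprague-Dawley rats (HC/CFY, 175-200 g), food and water withdrawn for 18 h before and during the test. Single gavage dose in 1% carboxymethyl cellulose/0.1% Tween 80 (0.5 mL/100 g bw), then distilled water load (2.5 mL/100 g bw po). Two rats per metabolic cage, six pairs per group. Urine collected at 0-1, 1-2, 2-3, 3-4 and 4-6 h; Na+ by flame photometry. Vehicle controls; nonpaired Student t-test.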

Rattus norvegicus [17] = assay: Volume of urine 1 hr after the compound was administered 125 mg/kg po in rat; format: ADME, organism-based; design: dose 125 mg/kg, route oral; conditions: in vivo; summary of the method: as §4
Rattus norvegicus [18] = assay: Volume of urine 2 hr after the compound was administered 125 mg/kg po in rat; format: ADME, organism-based; design: dose 125 mg/kg, route oral; conditions: in vivo; summary of the method: as §4
Rattus norvegicus [19] = assay: Volume of urine 3h after the compound was administered 125 mg/kg po in rat; format: ADME, organism-based; design: dose 125 mg/kg, route oral; conditions: in vivo; summary of the method: as §4
Rattus norvegicus [20] = assay: Volume of urine 4 hr after the compound was administered 125 mg/kg po in rat; format: ADME, organism-based; design: dose 125 mg/kg, route oral; conditions: in vivo; summary of the method: as §4
Rattus norvegicus [21] = assay: Mean Chlorine excretion in rats when compound administered at 20 mg/kg po and vehicle dosed at 78.97 umol/kg; format: ADME, organism-based; design: dose 20 mg/kg, route oral; conditions: in vivo
Summary of the method: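 Male Sprague-Dawley rats (HC/CFY, 175-200 g), no food or water for 18 h before and during the test. Single gavage dose (2.5-160 mg/kg; vehicle 1% carboxymethyl cellulose/0.1% Tween 80, 0.5 mL/100 g bw), then distilled water 2.5 mL/100 g bw po. Individual metabolic cages, 6 h urine. K+ by flame photometry, Cl- colorimetric, as mequiv/6 h/kg bw; unpaired Student t-test vs control.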

Rattus norvegicus [22] = assay: Mean sodium excretion in rats when compound administered at 80 mg/kg po and vehicle dosed at 315.88 umol/kg; format: ADME, organism-based; design: dose 80 mg/kg, route oral; conditions: in vivo
Summary of the method: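 Male Sprague-Dawley rats (HC/CFY, 175-200 g) fasted and water-deprived 18 h before and during the test. Dosed by gavage at 2.5-160 mg/kg in 1% carboxymethyl cellulose/0.1% Tween 80, 0.5 mL/100 g bw. Immediately hydrated with water (2.5 mL/100 g bw, po). Urine collected 6 h in metabolic cages; Na+ and K+ by flame photometry; mean mequiv/6 h/kg bw; nonpaired Student t-test.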

Rattus norvegicus [23] = assay: Volume of urine 6 hr after the compound was administered 125 mg/kg po in rat; format: ADME, organism-based; design: dose 125 mg/kg, route oral; conditions: in vivo; summary of the method: as §4

What does the source list for `Nc1nc(N)c2nc(-c3ccccc3)c(N)nc2n1`?
V (Rattus norvegicus [1]): 31.13 ml 6hr-1 (kg of body weight)-1; V (Rattus norvegicus [2]): 52 ml 6hr-1 (kg of body weight)-1; V (Rattus norvegicus [3]): 31.39 ml 6hr-1 (kg of body weight)-1; V (Rattus norvegicus [4]): 32.87 ml 6hr-1 (kg of body weight)-1; V (Rattus norvegicus [5]): 38.1 ml 6hr-1 (kg of body weight)-1; V (Rattus norvegicus [6]): 30.19 ml 6hr-1 (kg of body weight)-1; V (Rattus norvegicus [7]): 44.92 ml 6hr-1 (kg of body weight)-1; LD50 [8]: 344 mg/kg; ED2 (Rattus norvegicus [9]): 3.8 mg/kg; ED50 (Rattus norvegicus [10]): 34.5 mg/kg; Time (Rattus norvegicus [11]): 6 h; Urinary Na+ (Rattus norvegicus [12]): 0.04 m equiv; Urinary Na+ (Rattus norvegicus [13]): 0.16 m equiv; Urinary Na+ (Rattus norvegicus [14]): 0.19 m equiv; Urinary Na+ (Rattus norvegicus [15]): 0.15 m equiv; Urinary Na+ (Rattus norvegicus [16]): 0.46 m equiv; Urine volume (Rattus norvegicus [17]): 0.48 mL; Urine volume (Rattus norvegicus [18]): 3.2 mL; Urine volume (Rattus norvegicus [19]): 2.73 mL; Urine volume (Rattus norvegicus [20]): 1.78 mL; Cl- (Rattus norvegicus [21]): 1.83 m equiv 6hr-1 kg-1 (body weight)-1; Na (Rattus norvegicus [22]): 3.37 m equiv 6hr-1 kg-1 (body weight)-1; Urine volume (Rattus norvegicus [23]): 4.36 mL
